Test results published in ChEMBL document CHEMBL1122704, “Syntheses and anthelmintic activity of alkyl 5(6)-(substituted-carbamoyl)- and 5(6)-(disubstituted-carbamoyl)benzimidazole-2-carbamates and related compounds” (1984).
Activity calls are given as the source filed them. No cut-off for these calls is given here.

Legend:
[1] = system: Rattus norvegicus; assay: Compound was evaluated for the biological activity against Hymenolepsis nana (rats) at the 250 mg/kg; assay type: functional
Outline: (§1)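 Male rats (25–35 g) infected orally with 200 viable eggs. Infection confirmed by ovoscopic examination on days 17–20 postinoculation. Positive rats dosed orally on day 20 ± 1, initially 250 mg/kg × 1, then lower doses for dose–response. Method of Steward.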

[2] = system: Ancylostoma ceylanicum; assay: Compound was evaluated for the biological activity against Ancylostoma ceylanicum in hamsters at the 250 mg/kg; assay type: functional
Outline: (§2)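 Hamsters of either sex (40–60 g) infected orally with 60 third-stage larvae. Test compound given orally as a single dose on day 20 ± 1 postinfection, starting at 250 mg/kg × 1. Lower doses were used for active compounds to establish dose–response. Method of Ray et al. as modified locally.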

[3] = system: Rattus norvegicus; assay: Compound was evaluated for the biological activity against Nippostrongylus brasiliensis in rats at the 250 mg/kg; assay type: functional
Outline: (§3)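 Male rats (25–40 g) inoculated subcutaneously with 500 larvae taken from 6–8-day-old fecal culture. Compounds given orally on day 9 postinfection at 250 mg/kg × 3, with lower doses as follow-up for active compounds. Steward technique as modified by Katiyar and Sen.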

[4] = system: Cricetinae gen. sp.; assay: Compound was evaluated for the biological activity against Ancylostoma ceylanicum in hamsters at the 100 mg/kg; assay type: functional, Cricetulus griseus; outline: as §2
[5] = system: Nippostrongylus brasiliensis; assay: (§4) Anti-nematode activity against Nippostrongylus brasiliensis in rats at 250 mg/kg; Insignificant activity.; assay type: functional
[6] = system: Rattus norvegicus; assay: Compound was evaluated for the biological activity against Hymenolepsis nana (rats) at the 100 mg/kg; assay type: functional; outline: as §1
[7] = system: Rattus norvegicus; assay: Compound was evaluated for the biological activity against Hymenolepsis nana (rats) at the 250 mg/kg; insignificant activity; assay type: functional, organism-based; design: dose 250 mg/kg; outline: as §1
[8] = system: Rattus norvegicus; assay: Compound was evaluated for the biological activity against Hymenolepsis nana (rats)at the 250 mg/kg; insignificant activity; assay type: functional, organism-based; design: dose 250 mg/kg; outline: as §1
[9] = system: Cricetinae gen. sp.; assay: Compound was evaluated for the biological activity against Ancylostoma ceylanicum (hamsters and dogs) at the 50 mg/kg; assay type: functional, Cricetulus griseus
[10] = system: Rattus norvegicus; assay: Compound was evaluated for the biological activity against Nippostrongylus brasiliensis (rats) at the 100 mg/kg; assay type: functional; outline: as §3
[11] = system: Rattus norvegicus; assay: Compound was evaluated for the biological activity against Hymenolepsis nana (rats) at the 50 mg/kg; assay type: functional; outline: as §1
[12] = system: Felis catus; assay: Efficiency against Ancylostoma tubaeformis (hookworm) in cat at the 25 x 3 mg/kg; assay type: functional
[13] = system: Rattus norvegicus; assay: Compound was evaluated for the biological activity against Nippostrongylus brasiliensis in rats at the 25 mg/kg; assay type: functional; outline: as §3
[14] = system: Felis catus; assay: Efficiency against Ancylostoma tubaeformis (hookworm) in cat at the 10 x 3 mg/kg; inactive; assay type: functional, organism-based; design: dose 3 mg/kg; settings: at 3 mg/kg
[15] = system: Cricetinae gen. sp.; assay: Compound was evaluated for the biological activity against Ancylostoma ceylanicum in hamsters at the 3.12 mg/kg; assay type: functional, Cricetulus griseus; outline: as §2
[16] = system: Rattus norvegicus; assay: Compound was evaluated for the biological activity against Nippostrongylus brasiliensis in rats at the 100-50 mg/kg; assay type: functional; outline: as §3
[17] = system: Cricetinae gen. sp.; assay: Compound was evaluated for the biological activity against Ancylostoma ceylanicum in hamsters at the 100-6.25 mg/kg; assay type: functional, Cricetulus griseus; outline: as §2
[18] = system: Rattus norvegicus; assay: Efficiency against L carinii (filarid worm) in cotton (against adults) rat at the 30 x 5 mg/kg (ip); assay type: functional
[19] = system: Rattus norvegicus; assay: Efficiency against L carinii (filarid worm) in cotton (on adults) rat at the 30 x 5 mg/kg (ip); assay type: functional
[20] = system: Mus musculus; assay: Efficiency against Syphacia obvelata (pinworm) in mouse at the 12.5 x 3 mg/kg; assay type: functional
Outline: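 Adult mice of both sexes (20–30 g) with pinworm infection, assessed by Standon's method. Oral dosing started at 25 mg/kg × 3, followed by lower doses for active compounds. Mebendazole at 50 mg/kg × 3 served as positive control.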

[21] = system: Canis familiaris (dog); assay: Efficiency against Toxocara species. (Ascaris) in dog at the 25 x 3 mg/kg
[22] = system: Canis familiaris; assay: Efficiency against Ancylostoma ceylanicum (hookworm) in dog at the 25 x 3 mg/kg; assay type: functional, Canis lupus familiaris
[23] = system: Rattus norvegicus; assay: Efficiency against L carinii (filarid worm) in cotton (against both microfilariae and adults) rat at the 50 x 5 mg/kg (po); inactive; assay type: functional, organism-based; design: dose 5 mg/kg; settings: at 5 mg/kg
[24] = system: Rattus norvegicus; assay: Efficiency against L carinii (filarid worm) in cotton (against both microfilariae and adults) rat at the 10 x 5 mg/kg (ip); inactive; assay type: functional, organism-based; design: dose 5 mg/kg; settings: at 5 mg/kg
[25] = system: Rattus norvegicus; assay: Efficiency against L carinii (filarid worm) in cotton (against microfilariae and inactive against adults) rat at 100 x 5 mg/kg (po); assay type: functional
[26] = system: Canis familiaris (dog); assay: Efficiency against Taenia species. (tapeworm) in dog at the 25 x 3 mg/kg; inactive; settings: at 3 mg/kg
[27] = system: Rattus norvegicus; assay: Compound was evaluated for the biological activity against Hymenolepsis nana (rats) at the 100-50 mg/kg; assay type: functional; outline: as §1
[28] = system: Canis familiaris; assay: Efficiency against Ancylostoma ceylanicum (hookworm) in dog at the 10 x 3 mg/kg; assay type: functional, Canis lupus familiaris
[29] = system: Rattus norvegicus; assay: Efficiency against L carinii (filarid worm) in cotton (on microfilariae) rat at the 30 x 5 mg/kg (ip); assay type: functional
[30] = system: Rattus norvegicus; assay: Compound was evaluated for the biological activity against Hymenolepsis nana (rats) at the 25 mg/kg; assay type: functional; outline: as §1
[31] = system: Cricetinae gen. sp.; assay: Compound was evaluated for the biological activity against Ancylostoma ceylanicum in hamsters at the 50 mg/kg; assay type: functional, Cricetulus griseus; outline: as §2
[32] = system: Rattus norvegicus; assay: Compound was evaluated for the biological activity against Hymenolepsis nana (rats) aat the 250 mg/kg; assay type: functional; outline: as §1
[33] = system: Rattus norvegicus; assay: Compound was evaluated for the biological activity against Hymenolepsis nana (rats) at the 200 mg/kg; assay type: functional; outline: as §1
[34] = system: Cricetinae gen. sp.; assay: Compound was evaluated for the biological activity against Ancylostoma ceylanicum in hamsters at the 100 mg/kg; insignificant activity; assay type: functional, organism-based; design: dose 100 mg/kg; settings: Cricetulus griseus; outline: as §2
[35] = as §4; assay type: functional
[36] = system: Cricetinae gen. sp.; assay: Compound was evaluated for the biological activity against Ancylostoma ceylanicum in hamsters at the 250 mg/kg; insignificant activity; assay type: functional, organism-based; design: dose 250 mg/kg; settings: Cricetulus griseus; outline: as §2
[37] = system: Cricetinae gen. sp.; assay: Compound was evaluated for the biological activity against Ancylostoma ceylanicum in hamsters at the 100-25 mg/kg; assay type: functional, Cricetulus griseus; outline: as §2
[38] = system: Cricetinae gen. sp.; assay: Compound was evaluated for the biological activity against Ancylostoma ceylanicum in hamsters at the 10 mg/kg; assay type: functional, Cricetulus griseus; outline: as §2

SMILES | Activity [1] [%] | Activity [2] [%] | Activity [5] | Activity [7] | also measured
CCN(CC)C(=O)c1ccc2[nH]c(NC(=O)OC)nc2c1 | 100 | 100 |  |  | Activity [3]: 100%
CCCN(CCC)C(=O)c1ccc2[nH]c(NC(=O)OC)nc2c1 | 100 | 100 | inactive |  | Activity [4]: 75%; Activity [6]: 100%
COC(=O)Nc1nc2cc(C(=O)Nc3ccncc3)ccc2[nH]1 |  | 75 | inactive | inactive | 
COC(=O)Nc1nc2cc(C(=O)NCCc3ccc(NC(=O)c4ccc5[nH]c(NC(=O)OC)nc5c4)cc3)ccc2[nH]1 |  | 50 | inactive | inactive | 
CCOC(=O)Nc1nc2cc(C(=O)Nc3ccccc3)ccc2[nH]1 |  | 50 | inactive | inactive | 
COC(=O)Nc1nc2cc(C(=O)N3CCCCC3)ccc2[nH]1 |  | 100 |  |  | Activity [8]: inactive
COC(=O)Nc1nc2cc(C(=O)N(C(C)C)C(C)C)ccc2[nH]1 | 100 | 100 |  |  | Activity [4]: 100%; Activity [9]: 88.8%; Activity [10]: 100%; Activity [3]: 100%; Activity [11]: 100%
COC(=O)Nc1nc2cc(C(=O)N3CCN(c4ccccn4)CC3)ccc2[nH]1 | 100 | 100 |  |  | Efficiency [12]: 100%; Activity [13]: 60%; Efficiency [14]: inactive; Activity [15]: 88%; Activity [16]: 100%; Activity [17]: 100%; Efficiency [18]: 100%; Efficiency [19]: 100%; Efficiency [20]: 100%; Efficiency [21]: 100%; Efficiency [22]: 100%; Efficiency [23]: inactive; Efficiency [24]: inactive; Activity [3]: 100%; Efficiency [25]: 94.8%; Efficiency [26]: inactive; Activity [27]: 100%; Efficiency [28]: 100%; Efficiency [29]: 97%; Activity [30]: 100%
COC(=O)Nc1nc2cc(C(=O)Nc3ccc(S(=O)(=O)c4ccc(NC(=O)c5ccc6[nH]c(NC(=O)OC)nc6c5)cc4)cc3)ccc2[nH]1 |  | 48.2 | inactive | inactive | 
COC(=O)Nc1nc2cc(NC(=O)c3ccc(C(=O)Nc4ccc5[nH]c(NC(=O)OC)nc5c4)cc3)ccc2[nH]1 |  | 100 | inactive | inactive | Activity [31]: 66.6%
COC(=O)Nc1nc2cc(C(=O)N3CCN(c4ccccc4)CC3)ccc2[nH]1 |  | 100 |  |  | Activity [13]: 86.6%; Activity [15]: 77%; Activity [16]: 100%; Activity [17]: 100%; Activity [32]: 100%; Activity [6]: 100%; Activity [3]: 100%; Activity [11]: 100%
COC(=O)Nc1nc2cc(C(=O)Nc3ncc(C)s3)ccc2[nH]1 | 100 | 100 | inactive |  | Activity [6]: 100%
COC(=O)Nc1nc2cc(C(=O)Nc3ccccn3)ccc2[nH]1 |  | 95 | inactive | inactive | 
COC(=O)Nc1nc2cc(C(=O)NCCNC(=O)c3ccc4[nH]c(NC(=O)OC)nc4c3)ccc2[nH]1 |  | 50 | inactive | inactive | 
CNC(=O)c1ccc2[nH]c(NC(=O)OC)nc2c1 | 100 | 95 | inactive |  | 
CCCCCCCCNC(=O)c1ccc2[nH]c(NC(=O)OC)nc2c1 |  | 100 | inactive |  | Activity [33]: 100%
COC(=O)Nc1nc2cc(C(=O)Nc3ccccc3)ccc2[nH]1 |  | 87 | inactive |  | 
COC(=O)Nc1nc2cc(C(=O)NC3=NCCS3)ccc2[nH]1 | 100 | 100 | inactive |  | Activity [31]: 55.5%; Activity [34]: inactive
CCCCNC(=O)c1ccc2[nH]c(NC(=O)OC)nc2c1 | 100 | 100 | inactive |  | 
CCOC(=O)Nc1nc2cc(C(=O)NCCc3ccc(OC)c(OC)c3)ccc2[nH]1 |  |  |  | inactive | 
COC(=O)Nc1nc2cc(C(=O)Nc3ccc(Sc4ccc(NC(=O)c5ccc6[nH]c(NC(=O)OC)nc6c5)cc4)cc3)ccc2[nH]1 |  | 48.2 | inactive | inactive | 
COC(=O)Nc1nc2cc(C(=O)Nc3cccc(C)n3)ccc2[nH]1 | 100 | 100 | inactive |  | Activity [4]: 100%; Activity [31]: 92.5%
COC(=O)Nc1nc2cc(C(=O)N3CCOCC3)ccc2[nH]1 | 100 | 100 |  |  | Activity [13]: 50%; Activity [15]: 83%; Activity [16]: 100%; Activity [17]: 100%; Activity [6]: 100%; Activity [3]: 100%; Activity [11]: 100%
COC(=O)Nc1nc2cc(C(=O)Nc3nc4ccc(OC)cc4s3)ccc2[nH]1 |  |  |  | inactive | Activity [35]: 86.6%; Activity [36]: inactive
COC(=O)Nc1nc2cc(C(=O)Nc3nccs3)ccc2[nH]1 |  |  | inactive | inactive | Activity [36]: inactive
COC(=O)Nc1nc2cc(C(=O)NCc3ccco3)ccc2[nH]1 | 100 | 100 | inactive |  | Activity [37]: 100%; Activity [6]: 100%; Activity [11]: 100%; Activity [38]: 57%; Activity [30]: 100%
COC(=O)Nc1nc2cc(C(=O)Nc3ccc(F)cc3)ccc2[nH]1 | 100 | 100 | inactive |  | 
COC(=O)Nc1nc2cc(C(=O)NC3CCCCC3)ccc2[nH]1 |  | 100 |  | inactive | Activity [3]: 63.2%
